Laboratory results: paper PMC7551138 (Alzheimer's & Dementia : Translational Research & Clinical …, 2020)

Legend:
Format in all cases: in vivo, human
[1] = tested on: healthy elderly subjects; assay: Monitoring of treatment‐emergent adverse events
Method in brief: (§1)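 Randomised, double-blind, placebo-controlled trial in healthy subjects aged ≥65 (n=48; 12 active:4 placebo per cohort, placebos pooled). Intranasal test compound 5.5, 11 or 22 mg or 0.9% NaCl b.i.d. for 7 days, 6 h between doses. The 11 mg active subjects later got one open-label oral 16 mg dose of the parent drug. Safety was tracked by TEAEs, nasal examination, vital signs, ECG and safety bloods.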

[2] = tested on: healthy elderly subjects; assay: Vital signs; details: for Diastolic BP supine / Pulse Rate supine / Systolic BP supine: vs placebo, mean (confidence interval)
Method in brief: as §1

[3] = Plasma pharmacokinetics, non‐compartmental analysis
[4] = CSF and plasma concentrations, Gln‐1062 11 mg vs 16 mg oral galantamine
[5] = tested on: healthy elderly subjects; assay: NeuroCart adaptive tracking test; details: vs placebo, mean (confidence interval)
Method in brief: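 Joystick task keeping a dot inside a moving circle. Circle speed rises while the dot stays inside and falls when it escapes. The score is % time tracked over 3.5 min, including a 0.5 min run-in. Testing was repeated over time, with extra sessions in the 22 mg cohort. Analysis was mixed-model ANOVA (treatment, time, treatment×time fixed; subject random; baseline covariate), reporting LSM difference versus placebo with CI.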

[6] = tested on: healthy elderly subjects; assay: NeuroCart eye movements; details: vs placebo, mean (confidence interval)
Method in brief: (§2)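 NeuroCart tests were repeated over time during the 7-day b.i.d. intranasal dosing: eye movements, N-back with 3 working-memory-load conditions, pharmaco-EEG, and 100-mm VAS (Bond and Lader mood/alertness/calmness; nausea). In the 22 mg cohort, EEG at 30 min and 3 h post-dose was dropped. Analysis was mixed-model ANOVA (treatment, time, treatment×time fixed; subject random; baseline covariate), giving LSM difference versus placebo with CI.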

[7] = tested on: healthy elderly subjects; assay: Visual analogue scales; details: vs placebo, mean (confidence interval)
Method in brief: as §2

[8] = 5.5 mg b.i.d. intranasal, within 24 hours after first administration, dosing day 1
[9] = 22 mg b.i.d. intranasal, within 24 hours after first administration, dosing day 1
[10] = 5.5 mg b.i.d. intranasal 7 days

t1/2 of Gln‐1062 in plasma, mean (± SD) ([3]; 5.5 mg intranasal): 1.16 (±0.37) hour | t1/2 of Gln‐1062 in plasma, mean (± SD) ([3]; 22 mg intranasal): 2.09 (± 0.58) hour | median Tmax of Gln‐1062 in plasma ([3]; intranasal 5.5, 11 or 22 mg b.i.d., range 0.5 to 1.0 hour): 30 min | Gln‐1062 concentrations in CSF ([4]; 11 mg Gln‐1062 intranasal): below the limit of quantification | Dose‐corrected plasma and CSF concentrations of galantamine cleaved from Gln‐1062, compared with oral galantamine ([4]; 11 mg Gln‐1062 intranasal vs 16 mg oral galantamine): lower
SMILES: COc1ccc2c3c1O[C@H]1C[C@@H](OC(=O)c4ccccc4)C=C[C@@]31CCN(C)C2 [Gln‐1062]
TEAEs within 24 hours: All gastrointestinal disorders [1, 8]: 1 (8.3) number of subjects (percentage | TEAEs within 24 hours: Any events [1, 8]: 7 (58.3) number of subjects (percentage | TEAEs within 24 hours: Nausea [1, 8]: 1 (8.3) number of subjects (percentage | TEAEs within 24 hours: Vomiting [1, 8]: 1 (8.3) number of subjects (percentage | TEAEs within 24 hours: Any events ([1]; 11 mg b.i.d. intranasal, within 24 hours after first administration, dosing day 1): 12 (100.0) number of subjects (percentage | TEAEs within 24 hours: All gastrointestinal disorders [1, 9]: 6 (50.0) number of subjects (percentage | TEAEs within 24 hours: Any events [1, 9]: 12 (100.0) number of subjects (percentage | TEAEs within 24 hours: Diarrhea [1, 9]: 2 (16.7) number of subjects (percentage | TEAEs within 24 hours: Nausea [1, 9]: 5 (41.7) number of subjects (percentage | TEAEs within 24 hours: Vomiting [1, 9]: 3 (25.0) number of subjects (percentage | intensity of TEAEs ([1]; 5.5 to 22 mg b.i.d., 7 days): mild or moderate | serious adverse events ([1]; 5.5 to 22 mg b.i.d., 7 days): no serious adverse events | safety and tolerability ([1]; up to 22 mg b.i.d. intranasal for 7 days): safe and well tolerated | Diastolic BP supine [2, 10]: 2.5 (−0.6, 5.6) P = 0.1105 mmHg | Pulse Rate supine [2, 10]: −2.5 (−6.4, 1.4) P = 0.2044 bpm | Systolic BP supine [2, 10]: 5.0 (−0.3, 10.4) P = 0.0644 mmHg | Diastolic BP supine ([2]; 11 mg b.i.d. intranasal 7 days): 0.9 (−2.2, 4.1) P = 0.5566 mmHg | Pulse Rate supine ([2]; 11 mg b.i.d. intranasal 7 days): −1.0 (−4.9, 2.9) P = 0.6030 bpm | Systolic BP supine ([2]; 11 mg b.i.d. intranasal 7 days): 1.2 (−4.1, 6.5) P = 0.6528 mmHg | Diastolic BP supine ([2]; 22 mg b.i.d. intranasal 7 days): 1.2 (−1.9, 4.3) P = 0.4437 mmHg | Pulse Rate supine ([2]; 22 mg b.i.d. intranasal 7 days): 0.5 (−3.5, 4.4) P = 0.8169 bpm | Systolic BP supine ([2]; 22 mg b.i.d. intranasal 7 days): 1.8 (−3.6, 7.2) P = 0.5098 mmHg | effect on the pulse rate ([2]; all dose levels): No statistically significant effect | increase in mean diastolic blood pressure ([2]; first dosing day, 11 mg): 5.1 mm Hg | changes in blood and urinary laboratory values and ECG safety parameters ([2]; multiple doses): did not result in clinically significant changes | increase in systolic blood pressure ([2]; seventh day, 5.5 mg): 7.6 mm Hg | Adaptive tracking [5, 10]: 0.520 (−0.779, 1.818) P = 0.4240 %‐point | Adaptive tracking ([5]; 11 mg b.i.d. intranasal 7 days): 0.318 (−0.992, 1.627) P = 0.6266 %‐point | Saccadic Inaccuracy [6, 10]: 0.59 (−0.46, 1.64) P = 0.2627% | Saccadic Peak Velocity [6, 10]: −0.06 (−21.97, 21.85) P = 0.9958 deg/s | Saccadic Reaction Time [6, 10]: −0.0112 (−0.0224,−0.0001) P = 0.0481 sec | Smooth Pursuit [6, 10]: −1.28 (−5.10, 2.53) P = 0.5011% | Saccadic Inaccuracy ([6]; 11 mg b.i.d. intranasal 7 days): 0.20 (−0.89, 1.30) P = 0.7099% | Saccadic Peak Velocity ([6]; 11 mg b.i.d. intranasal 7 days): 5.03 (−17.82, 27.87) P = 0.6588 deg/s | Saccadic Reaction Time ([6]; 11 mg b.i.d. intranasal 7 days): −0.0018 (−0.0134, 0.0098) P = 0.7546 sec | Smooth Pursuit ([6]; 11 mg b.i.d. intranasal 7 days): −0.10 (−4.04, 3.84) P = 0.9597% | Saccadic Inaccuracy ([6]; 22 mg b.i.d. intranasal 7 days): 0.51 (−0.56, 1.58) P = 0.3393% | Saccadic Peak Velocity ([6]; 22 mg b.i.d. intranasal 7 days): 8.63 (−13.65, 30.91) P = 0.4379 deg/s | Saccadic Reaction Time ([6]; 22 mg b.i.d. intranasal 7 days): −0.0013 (−0.0126, 0.0101) P = 0.8228 sec | Smooth Pursuit ([6]; 22 mg b.i.d. intranasal 7 days): 2.00 (−1.88, 5.88) P = 0.3039% | VAS Alertness [7, 10]: −1.09 (−3.74, 1.57) P = 0.4134 mm | VAS Calmness [7, 10]: 0.44 (−2.59, 3.48) P = 0.7694 mm | VAS Mood [7, 10]: −0.92 (−3.98, 2.13) P = 0.5462 mm | VAS Alertness ([7]; 11 mg b.i.d. intranasal 7 days): 0.63 (−2.15, 3.41) P = 0.6514 mm | VAS Calmness ([7]; 11 mg b.i.d. intranasal 7 days): 0.27 (−2.86, 3.40) P = 0.8615 mm | VAS Mood ([7]; 11 mg b.i.d. intranasal 7 days): −0.49 (−3.59, 2.62) P = 0.7530 mm | VAS Alertness ([7]; 22 mg b.i.d. intranasal 7 days): −0.21 (−2.86, 2.44) p = 0.8735 mm | VAS Calmness ([7]; 22 mg b.i.d. intranasal 7 days): 0.44 (−2.61, 3.49) P = 0.7734 mm
